Assay results from different studies.
Lines come from different studies, so protocols differ.
ADORA2A: Adenosine receptor A2a (ADORA2A, Homo sapiens, UniProt P29274)
HDAC2: Histone deacetylase 2 (HDAC2, Homo sapiens, UniProt Q92769)
HTR2A: 5-hydroxytryptamine receptor 2A (HTR2A, Homo sapiens, UniProt P28223)

Structure (SMILES) | target | observed | mode | method | measurement | value
N#C[C@@]12C[C@@H]1[C@@H](n1cnc3c(N[C@@H](C4CCC4)C4CC4)nc(I)nc31)[C@H](O)[C@@H]2O | ADORA2A | ligand displacement | – | radioligand | Ki | > 10000 nM
O=C(NO)c1cncc(OS(=O)(=O)Oc2ccc(C(F)(F)F)cc2)c1 | HDAC2 | enzyme activity | inhibitor | fluorescence | Ki | 1310 nM
CN(C)c1ncnc2c1ncn2[C@@H]1O[C@H](CO)[C@@H](O)[C@H]1O | ADORA2A | G protein activation | agonist | – | EC50 | 3.2 µM
COc1ccccc1CC1CCN(CC(=O)c2cc(C)[nH]c2C)C1 (stereo not drawn) | HTR2A | calcium signal | antagonist | – | IC50 | 13.2 µM
C=CCO[C@H]1O[C@H](CO)[C@@H](OP(=O)(O)O[C@H]2O[C@H](CO)[C@@H](O)[C@H](O)[C@@H]2O)[C@H](O)[C@@H]1O | CLEC4E (Homo sapiens, UniProt Q9ULY5) | binding | – | BLI | Kd | 1590 nM
Cc1[nH]c2ccccc2c1SCCNC(=O)C1NCCC1C1CC1 (stereo not drawn) | HTR2A | calcium signal | antagonist | – | IC50 | 31.7 µM
N#C[C@@]12C[C@@H]1[C@@H](n1cnc3c(NCc4cccc(Cl)c4)nc(I)nc31)[C@H](O)[C@@H]2O | HTR2A | ligand displacement | – | radioligand | Ki | 4900 nM
O=C(/C=C/c1cccc(OS(=O)(=O)Oc2ccc(C(F)(F)F)cc2)c1)NO | HDAC2 | enzyme activity | inhibitor | fluorescence | Ki | 105 nM
CC(C)=CCNc1ncnc2c1ncn2[C@@H]1O[C@H](CO)[C@@H](O)[C@H]1O | ADORA2A | G protein activation | agonist | – | EC50 | 6.4 µM
